# MC4R antag cAMP = blocks human MC4R cAMP signaling | P32245 | MC4R-expressing cells, MTII-stimulated cAMP, LANCE TR-FRET | inhibition, % at 6.5 µM | actives 0.48% (n = 360,000) | AID 540295;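 active = inhibition above its plate's cutoff, the mean of tested wells on that plate plus 3 SD, cut at about 29% in these data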;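 also: 0% = Melanotan II alone and 100% = Melanotan II plus saturating MCL0020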
# Target sequence (P32245 whole entry, looked up): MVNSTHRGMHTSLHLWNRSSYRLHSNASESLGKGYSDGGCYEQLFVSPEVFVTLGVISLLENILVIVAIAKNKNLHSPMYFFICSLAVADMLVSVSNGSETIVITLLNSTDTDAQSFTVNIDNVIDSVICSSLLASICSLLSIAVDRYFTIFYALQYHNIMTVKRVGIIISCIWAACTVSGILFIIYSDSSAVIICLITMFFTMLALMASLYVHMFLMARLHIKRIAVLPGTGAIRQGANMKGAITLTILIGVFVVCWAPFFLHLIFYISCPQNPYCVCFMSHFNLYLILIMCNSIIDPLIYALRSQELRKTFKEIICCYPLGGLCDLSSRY
#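 System: U2OS-MC4R stable cell line; Technique: Eu-cAMP/anti-cAMP TR-FRET, emission 671 nm; Repeats: single well per compound; Also added: Melanotan II; Dosing: one concentration, 6.5 µM nominal; Schedule: 30-min compound, 1-h challenge, 1-h detection, room temperature.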
# CFTR F508del cor = correctors of CFTR F508del function in bronchial epithelial cells; actives 0.36% (n = 350,000); activity (quench increase), % at 7.58 µM; CFBE cells, YFP halide quenching; stimulated with forskolin plus potentiator P3; % fluorescence drop versus neutral controls;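 active = mean added fluorescence quench of at least 8% versus neutral control, with both replicates also reaching 8%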;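 also: cells transiently co-express mutant CFTR-F508del with the halide-sensitive YFP; corrector assay measuring rescue of mutant channel to the surface after 24 h compound exposure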
# SMARCA2 activ = SMARCA2 function activation, primary screen; MG213 cells, MMTV-luciferase reporter, dexamethasone, overnight; AID 652017; activation, % at 9.1 µM; actives 1% (n = 370,000); in the data active = activation above about 7.8%;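 also: 0% = vehicle wells and 100% = reference activator wells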
# MC4R barr agon = human MC4R agonism via beta-arrestin; P32245; U2OS MC4R beta-arrestin complementation, luminescence; percent of melanotan II response, DMSO zero; activation, % at 8.9 µM; actives 0.98% (n = 360,000); AID 540308;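 active = activation above a per-plate cutoff, the mean activation of sample wells on that plate plus 3 SD, cut at about 8% in these data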
# U2OS cAMP counter = U2OS forskolin cAMP inhibition counter-screen. shares compounds with MC4R antag cAMP. parental U2OS, LANCE TR-FRET. inhibition, % at 6.5 µM. actives 26% (n = 1,600). AID 602193;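 active = mean inhibition over triplicates above the low-control well mean plus 3 SD, set per campaign, cut at about 13% in these data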;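 also: signal is single emission at 671 nm which falls as cellular cAMP rises; 0% = forskolin-stimulated wells and 100% = buffer without forskolin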
# MC4R cAMP antag = human MC4R cAMP antagonism confirmation. AID 602195. actives 27% (n = 1,600). MC4R-expressing cells, MTII-stimulated cAMP, TR-FRET. shares compounds with MC4R antag cAMP. inhibition, % at 6.5 µM; in the data active = inhibition above about 29%;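 also: 0% = agonist stimulated wells alone and 100% = agonist stimulated wells plus saturating reference antagonist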
# * = called active by the depositor; / = no result shown. A selection: hits, their analogues and other compounds. The true share with any hit is near 2.1%.
SMILES,MC4R antag cAMP,CFTR F508del cor,SMARCA2 activ,MC4R barr agon,U2OS cAMP counter,MC4R cAMP antag
CC1CCCCC1NC(=O)/C(C#N)=C/c1ccccc1F (configuration not stated),35*,/,1,-2,5,14
O=C(NN=C1CCCCC1)c1ccccc1-n1cccc1,1,-3,-2,-1,/,/
O=C(COC(=O)CNS(=O)(=O)c1c(Cl)cccc1Cl)Nc1ccccc1Sc1ccccc1,32*,-2,-2,0,18*,37*
C[C@@H]1CN([C@H](C)CO)S(=O)(=O)c2ccc(C#Cc3ccncc3)cc2O[C@@H]1CN(C)CC1CC1,/,-1,/,/,/,/
CNC(=O)CSc1ncnc2c1cnn2-c1ccccc1,4,0,3,0,/,/
COCCCNC(=O)/C=C1\Sc2ccccc2N(Cc2ccccc2F)C1=O,44*,1,1,0,46*,34*
O=C(Nc1nnc(-c2ccccc2)s1)c1ccccc1O,31*,-1,4,1,0,-2
Cc1ccc(Cl)cc1NC(=O)Nc1cccs1,30*,0,-4,-2,-1,-2
Cc1noc(C)c1NC(=O)N(C)C[C@H]1Oc2c(NS(=O)(=O)c3cn(C)cn3)cccc2C(=O)N([C@@H](C)CO)C[C@@H]1C,/,5,/,/,/,/
CCCc1nc(SCC(=O)N2CCC(C)CC2)c2c(=O)n(C)c(=O)n(C)c2n1,3,-1,-2,2,/,/
COc1ccc(S(=O)(=O)Nc2cccc3c2O[C@@H](CN(C)Cc2ccc(Cl)c(Cl)c2)[C@H](C)CN([C@H](C)CO)C3=O)cc1,/,1,/,/,/,/
CNC(=O)c1cc(Oc2ccc(NC(=O)Nc3ccc(Cl)c(C(F)(F)F)c3)cc2)ccn1,47*,-3,-7,1,4,40*
Cc1ccc(C(=O)c2c[nH]c(C(=O)NCc3cccnc3)c2)cc1,1,/,-2,-2,/,/
COc1cccc(-c2ccc(C3[C@@H]4CN(C(=O)C5CC5)C[C@H]3N4)cc2)c1 (some centres not stated),/,4,/,/,/,/
CC(=O)N1CCN(C(=O)c2cccc(S(=O)(=O)N3c4ccccc4CC3C)c2)CC1 (configuration not stated),2,2,4,0,/,/
Cc1ccc(CN(C)C[C@@H]2OCc3cn(nn3)CCCC(=O)N([C@H](C)CO)C[C@@H]2C)cc1,/,-1,/,/,/,/
COc1ccc(N2CCN(C(CNC(=O)C(=O)NCc3ccc4c(c3)OCO4)c3ccco3)CC2)cc1 (configuration not stated),29*,7,-3,3,4,-4
O=C(O)c1cccnc1SCC(=O)C12CC3CC(CC(C3)C1)C2,11,-1,-2,-1,/,/
C[C@@H]1CN([C@H](C)CO)C(=O)Cc2cc(NS(=O)(=O)c3cn(C)cn3)ccc2O[C@@H]1CN(C)C(=O)Nc1ccc(C(F)(F)F)cc1,/,3,/,/,/,/
O=C1ON=C(c2cccc([N+](=O)[O-])c2)/C1=C/c1ccc(O)cc1,38*,-1,0,1,4,8
COc1ccc2sc(-c3ccc(N(C)C)cc3)c(C#CC(C)(C)O)c2c1,16,1,3,3,/,/
CSCCC(NC(=O)c1ccccc1Cl)C(=O)Nc1ccc(C)c(S(=O)(=O)N2CCOCC2)c1 (configuration not stated),29*,0,0,3,8,13
CC(C)(C)OC(=O)NCc1ccc(NC(=O)c2nc[nH]c2C(=O)N[C@@H](Cc2ccccc2)C(=O)OCc2ccccc2)cc1,63*,-3,1,95*,-5,36*
CC(C)c1cn(CC[C@H]2CC[C@H](NS(=O)(=O)Cc3ccccc3)[C@H](CO)O2)nn1,/,2,/,/,/,/
COc1cccc(NC(=O)CCN2C(=O)c3cccc([N+](=O)[O-])c3C2=O)c1,37*,0,-2,-1,15*,34*
COc1cc(NC(=O)C2=C(N3CCOCC3)/C(=C/c3ccc(Cl)cc3)CC2)cc(OC)c1OC,29*,/,0,0,0,5
CO[C@@H]1CN(C)C(=O)c2cc(NC(=O)Nc3ccc(F)cc3)ccc2OC[C@@H](C)N(C(=O)c2cnccn2)C[C@H]1C,/,-3,/,/,/,/

# Screening data: PubChem, several laboratories
